Data published in ChEMBL document CHEMBL2086292, “Chalcogenopyrylium compounds as modulators of the ATP-binding cassette transporters P-glycoprotein (P-gp/ABCB1) and multidrug resistance protein 1 (MRP1/ABCC1)” (J Med Chem, 2012).
One block for each compound: values may come before it.

What was measured:
P-gp (ABCB1) = P-gp (ABCB1) (Homo sapiens, UniProt P08183); experiment: (§1) Induction of ATPase activity of human His10-tagged P-gp expressed in BHK cells assessed as inorganic phosphate release after 30 mins relative to control; assay type: cell-based; details: human His10-tagged P-gp expressed in BHK cells, read-out: FC
Method in brief: (§2)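 Human P-gp with C-terminal His10 tag, stably expressed in BHK cells, purified by Ni-chelate chromatography and mixed 1:1 with 10 mg/mL sheep brain phosphatidylethanolamine in TBS (10 mM Tris/HCl pH 7.4, 150 mM NaCl), then sonicated. Compound titrated, 30 min at 37 °C. Inorganic phosphate released from ATP measured. Vmax expressed as fold over basal activity; KM is the concentration giving half-maximal stimulation.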

[1] = molecular target: T1, MRP1 (Multidrug resistance-associated protein 1) (Homo sapiens, UniProt P33527); experiment: Inhibition of human MRP1 mediated uptake of [3H]E2-17betaG in HEK cell membrane vesicles at 30 uM by liquid scintillation counting relative to control; assay type: cell membranes, HEK293; details: HEK cell membrane vesicles with human MRP1, probe [3H]E2-17betaG
Method in brief: (§3)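 Inside-out membrane vesicles from HEK cells stably transfected with human MRP1. Vesicle protein (2 μg) incubated in Tris-sucrose buffer pH 7.4 with 400 nM [3H]E2-17βG, 4 mM ATP or AMP and 10 mM MgCl2, 3 min at 37 °C, in duplicate; DMSO ≤1% final. Stopped by ice-cold dilution and rapid filtration, then scintillation counted. ATP-dependent uptake taken as ATP minus AMP values; inhibition reported as percent.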

[2] = molecular target: T1, MRP1 (Multidrug resistance-associated protein 1); experiment: Inhibition of human MRP1 mediated uptake of [3H]E2-17betaG in HEK cell membrane vesicles at 5 uM by liquid scintillation counting relative to control; assay type: cell membranes, HEK293; details: HEK cell membrane vesicles with human MRP1, probe [3H]E2-17betaG
Method in brief: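 Inside-out vesicles from stably transfected HEK-MRP1 cells (2 μg protein) in Tris-sucrose buffer pH 7.4 with [³H]E₂17βG 400 nM, ATP or AMP 4 mM, MgCl₂ 10 mM, 3 min at 37 °C, compound at 5 μM; DMSO ≤1%; stopped by ice-cold dilution, rapid filtration, scintillation counting; ATP-dependent uptake = ATP minus AMP; duplicate wells.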

[3] = Normalized ratio of the compound assessed as ratio of PBA/AB in absence of LSN 335984 to ratio of PBA/AB in presence of LSN 335984 in MDCK2-MDR1 cells at 5 uM after 1 hr; assay type: ADME, cell-based, Canis lupus familiaris; details: dog, mdck-mdr1, 1 h
Method in brief: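 MDCKII-MDR1 cells seeded at 50000 cells/cm² on Transwell filters, used on day 6. Preincubated 30 min with 4.3 mg/mL BSA in DPBSH, with or without 5 μM LSN 335984. Compound (5 μM) added to the apical or basolateral donor chamber and incubated 1 h at 37 °C with nutation. Donor and receiver samples quantified by LC-MS/MS. AB and BA permeabilities calculated. Normalized ratio is the BA/AB ratio without inhibitor divided by the ratio with inhibitor.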

MDCK-II [4] = experiment: Inhibition of P-gp expressed in MDCK2-MDR1 cells at 25 uM by calcein AM accumulation assay relative to LSN 335984; assay type: cell-based
Method in brief: (§4)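 MDCKII cells transfected with wild-type human MDR1, seeded at 40000 cells/well and used on day 4. Washed in DPBS with 10 mM HEPES pH 7.4, then compound in the same buffer 30 min at 37 °C. Replaced with compound plus 0.5 μg/mL calcein AM for a further 20 min. Fluorescence read at Ex 485/Em 530 nm. Signal expressed relative to 5 μM LSN 335984, taken as complete inhibition; vehicle 0.25% DMSO. IC50 from 1:1 serial dilutions by variable-slope sigmoidal fit.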

[5] = Octanol-water partition coefficient, log P of the compound in PBS at pH 7.4 after 1 hr by shake flask method; assay type: physicochemical
Method in brief: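 Shake-flask method: saturated n-octanol solution shaken with an equal volume of PBS pH 7.4 for 3–5 min, then left to settle 1 h at 23 °C. Concentration in each layer measured spectrophotometrically.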

[6] = molecular target: T1, MRP1 (Multidrug resistance-associated protein 1); experiment: Inhibition of human MRP1-mediated uptake of [3H]E2-17betaG in HEK cell membrane vesicles at 1 uM by liquid scintillation counting relative to control; assay type: cell membranes, HEK293; details: HEK cell membrane vesicles with human MRP1, probe [3H]E2-17betaG; method in brief: as §3
P-glycoprotein (MDR1) [7] = experiment: P-glycoprotein-mediated transport in MDCK2-MDR1 cells assessed as permeability across apical to basolateral side at 5 uM after 1 hr; details: dog, MDCK-MDR1
P-glycoprotein (MDR1) [8] = experiment: P-glycoprotein-mediated transport in MDCK2-MDR1 cells assessed as permeability across basolateral to apical side at 5 uM after 1 hr; details: dog, MDCK-MDR1
[9] = molecular target: T1, MRP1 (Multidrug resistance-associated protein 1); experiment: Inhibition of human MRP1-mediated uptake of [3H]E2-17betaG in HEK cell membrane vesicles at 10 uM by liquid scintillation counter; assay type: cell membranes, HEK293; details: HEK cell membrane vesicles with human MRP1, probe [3H]E2-17betaG; method in brief: as §3
[10] = Inhibition of P-gp expressed in MDCK2-MDR1 cells by calcein AM accumulation assay; assay type: cell-based; details: MDCK-II
Method in brief: as §4, with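 “min.” for “min. Fluorescence read at Ex 485/Em 530 nm. Signal expressed relative to 5 μM LSN 335984, taken as complete inhibition; vehicle 0.25% DMSO.”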

[11] = Inhibition of P-gp mediated [3H]VIN efflux in MDCK2-MDR1 cells by scintillation counter; assay type: cell-based; details: MDCK-II
Method in brief: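 MDCKII-MDR1 monolayers on Transwell filters, used on day 6. Rinsed in DPBSH, then preincubated 30 min at 37 °C with compound ([…]) in BSA/DPBSH. [3H]vinblastine (0.25 μCi/mL) plus compound added basolaterally and fresh compound solution added apically. Apical buffer replaced every 10 min; apical radioactivity counted by scintillation. IC50 fitted.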

MDCK-II [12] = experiment: Inhibition of P-gp expressed in MDCK2-MDR1 cells at 5 uM by calcein AM accumulation assay relative to LSN 335984; assay type: cell-based; method in brief: as §4
[13] = molecular target: T2, ATP-dependent translocase ABCB1 (Homo sapiens, UniProt P08183); experiment: as §1; assay type: cell-based; details: bhk, 0.5 h; method in brief: as §2
[14] = molecular target: T2, ATP-dependent translocase ABCB1; experiment: Inhibition of VER-stimulated human His10-tagged P-gp ATPase activity expressed in BHK cells after 15 mins; assay type: cell-based

T1 sequence (P33527 whole entry): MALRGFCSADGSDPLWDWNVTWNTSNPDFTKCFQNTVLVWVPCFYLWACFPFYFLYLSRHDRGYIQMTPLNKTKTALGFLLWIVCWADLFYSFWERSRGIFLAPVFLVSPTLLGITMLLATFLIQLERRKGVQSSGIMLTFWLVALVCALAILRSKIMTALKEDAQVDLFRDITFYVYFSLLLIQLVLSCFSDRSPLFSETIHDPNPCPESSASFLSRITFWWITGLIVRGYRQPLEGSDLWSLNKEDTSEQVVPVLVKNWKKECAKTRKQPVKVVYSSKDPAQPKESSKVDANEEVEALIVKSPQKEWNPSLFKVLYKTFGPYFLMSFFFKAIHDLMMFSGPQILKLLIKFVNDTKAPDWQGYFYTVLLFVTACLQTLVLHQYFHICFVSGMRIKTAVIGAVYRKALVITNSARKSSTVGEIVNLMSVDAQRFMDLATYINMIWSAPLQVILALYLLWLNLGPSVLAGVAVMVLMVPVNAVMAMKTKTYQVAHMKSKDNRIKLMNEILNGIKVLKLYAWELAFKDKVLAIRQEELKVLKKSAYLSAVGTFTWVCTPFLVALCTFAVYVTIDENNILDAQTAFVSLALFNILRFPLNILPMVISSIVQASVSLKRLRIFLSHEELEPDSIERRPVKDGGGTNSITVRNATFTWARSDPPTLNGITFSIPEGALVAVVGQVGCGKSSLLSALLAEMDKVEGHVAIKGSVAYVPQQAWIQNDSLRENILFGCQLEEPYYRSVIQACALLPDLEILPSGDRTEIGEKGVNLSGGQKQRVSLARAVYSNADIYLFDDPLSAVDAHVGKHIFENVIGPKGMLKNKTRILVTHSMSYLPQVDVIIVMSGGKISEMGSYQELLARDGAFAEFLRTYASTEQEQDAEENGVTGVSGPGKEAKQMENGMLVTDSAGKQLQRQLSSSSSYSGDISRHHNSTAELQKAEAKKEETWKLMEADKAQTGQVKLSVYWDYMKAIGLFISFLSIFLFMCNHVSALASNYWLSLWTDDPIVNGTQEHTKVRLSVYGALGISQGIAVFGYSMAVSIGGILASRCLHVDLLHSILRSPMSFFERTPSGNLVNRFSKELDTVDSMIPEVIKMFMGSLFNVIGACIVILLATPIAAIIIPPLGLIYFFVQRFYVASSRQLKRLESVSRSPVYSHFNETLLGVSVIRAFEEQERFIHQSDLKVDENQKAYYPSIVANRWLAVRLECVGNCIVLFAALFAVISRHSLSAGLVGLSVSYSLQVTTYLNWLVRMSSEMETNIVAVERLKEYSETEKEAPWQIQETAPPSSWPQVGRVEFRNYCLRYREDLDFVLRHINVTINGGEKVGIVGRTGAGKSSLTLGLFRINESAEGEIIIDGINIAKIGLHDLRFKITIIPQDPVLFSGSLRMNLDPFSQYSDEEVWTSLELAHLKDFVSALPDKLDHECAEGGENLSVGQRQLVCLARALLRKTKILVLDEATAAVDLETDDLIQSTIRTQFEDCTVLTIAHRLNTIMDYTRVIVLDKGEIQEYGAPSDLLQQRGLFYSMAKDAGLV
Sequence of P-gp (ABCB1) (P08183 whole entry): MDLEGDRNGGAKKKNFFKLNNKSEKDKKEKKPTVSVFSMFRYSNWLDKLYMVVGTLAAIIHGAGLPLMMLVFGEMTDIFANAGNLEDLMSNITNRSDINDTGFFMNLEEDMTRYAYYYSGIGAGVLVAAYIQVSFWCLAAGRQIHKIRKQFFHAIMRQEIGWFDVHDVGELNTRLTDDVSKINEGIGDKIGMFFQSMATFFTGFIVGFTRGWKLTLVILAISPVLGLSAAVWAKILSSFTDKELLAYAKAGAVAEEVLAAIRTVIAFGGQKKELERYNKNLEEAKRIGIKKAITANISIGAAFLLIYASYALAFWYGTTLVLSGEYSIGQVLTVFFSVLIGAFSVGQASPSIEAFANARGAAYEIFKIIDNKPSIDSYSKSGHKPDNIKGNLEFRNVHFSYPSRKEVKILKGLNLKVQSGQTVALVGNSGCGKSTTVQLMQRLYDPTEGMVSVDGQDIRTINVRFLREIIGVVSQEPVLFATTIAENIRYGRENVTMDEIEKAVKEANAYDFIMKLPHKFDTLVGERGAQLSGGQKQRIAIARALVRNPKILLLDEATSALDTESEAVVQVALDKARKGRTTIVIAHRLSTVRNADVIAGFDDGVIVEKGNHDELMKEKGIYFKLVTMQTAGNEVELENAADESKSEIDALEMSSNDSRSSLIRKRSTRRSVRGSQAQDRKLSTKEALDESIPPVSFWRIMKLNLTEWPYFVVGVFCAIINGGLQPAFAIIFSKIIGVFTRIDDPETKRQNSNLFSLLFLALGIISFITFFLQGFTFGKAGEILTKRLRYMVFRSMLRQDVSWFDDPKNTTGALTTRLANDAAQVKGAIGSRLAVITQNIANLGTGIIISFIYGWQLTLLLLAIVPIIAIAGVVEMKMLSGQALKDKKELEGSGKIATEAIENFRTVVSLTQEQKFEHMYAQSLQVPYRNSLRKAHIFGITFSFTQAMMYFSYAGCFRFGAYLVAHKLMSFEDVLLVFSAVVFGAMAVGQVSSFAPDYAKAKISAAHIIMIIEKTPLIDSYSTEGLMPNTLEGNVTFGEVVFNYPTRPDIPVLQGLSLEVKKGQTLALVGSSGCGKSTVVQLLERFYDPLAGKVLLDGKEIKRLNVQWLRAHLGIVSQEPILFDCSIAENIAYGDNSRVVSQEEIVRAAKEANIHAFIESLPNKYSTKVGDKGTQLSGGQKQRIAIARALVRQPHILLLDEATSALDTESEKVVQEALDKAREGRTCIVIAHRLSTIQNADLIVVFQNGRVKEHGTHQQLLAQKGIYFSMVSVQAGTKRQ
T2 sequence (P08183 whole entry): as above

Compound: CC(C)(C)c1cc(-c2ccccc2)cc(C(C)(C)C)[te+]1
- fold induction at 0.5 h (P-gp (ABCB1)): 1.5
- inhibition at 30 µM [1]: 34%

Compound: CN(C)c1ccc(-c2cc(-c3ccc(N(C)C)cc3)[te+]c(C(C)(C)C)c2)cc1
- fold induction at 0.5 h (P-gp (ABCB1)): 8.4
- inhibition at 30 µM [1]: 96%

Compound: CCN(CC)C(=O)c1ccccc1-c1cc(-c2ccc(N(C)C)cc2)[s+]c(C(C)(C)C)c1
- inhibition (MDCK-II [4]): 13%
- fold induction at 0.5 h (P-gp (ABCB1)): 13.5
- inhibition (MDCK-II [12]): 2%
- inhibition at 30 µM [1]: 43%

Compound: CC(C)(C)c1cc(-c2ccc(C(=S)N3CCCCC3)s2)cc(C(C)(C)C)[s+]1.F[P-](F)(F)(F)(F)F
- fold change (FC) [13]: 4.4
- inhibition at 30 µM [1]: 71%

Compound: Cc1cc(C(C)(C)C)[se+]c(C(C)(C)C)c1
- inhibition at 30 µM [1]: 0%

Compound: CC(C)(C)c1cc(-c2ccc(C(=S)N3CCCCC3)s2)cc(C(C)(C)C)[te+]1
- fold induction at 0.5 h (P-gp (ABCB1)): 7.4
- inhibition at 5 µM [2]: 50%

Compound: CN(C)c1ccc(-c2cc(-c3ccc(N(C)C)cc3)[se+]c(C(C)(C)C)c2)cc1
- fold induction at 0.5 h (P-gp (ABCB1)): 10.1
- inhibition at 30 µM [1]: 96%

Compound: CN(C)c1ccc(-c2cc(-c3ccc(C(=S)N4CCCCC4)s3)cc(-c3ccc(N(C)C)cc3)[s+]2)cc1.[Cl-]
- Ratio [3]: 8
- IC50 [10]: 34 µM
- IC50 [11]: 6.6 µM
- logD at 1 h [5]: 1.6
- fold induction at 0.5 h (P-gp (ABCB1)): 5.7
- inhibition at 1 µM [6]: 25%
- Papp A-B at 1 h, 5 µM (P-glycoprotein (MDR1) [7]): 0.11 ×10⁻⁶ cm/s
- Papp B-A at 1 h, 5 µM (P-glycoprotein (MDR1) [8]): 1.6 ×10⁻⁶ cm/s
- inhibition at 10 µM [9]: 81%

Compound: CC(C)(C)c1cc(-c2ccc(C(=O)O)s2)cc(C(C)(C)C)[te+]1
- fold induction at 0.5 h (P-gp (ABCB1)): < 1.4
- inhibition at 5 µM [2]: 24%
- IC50 [14]: 162 µM

Further lines, with some results ahead:

- fold induction at 0.5 h (P-gp (ABCB1)): 5.9
- inhibition at 5 µM [2]: 70%
Compound: CCCCc1cc(-c2ccc(N(C)C)cc2)cc(-c2ccc(N(C)C)cc2)[s+]1

- Ratio [3]: 10
- logD at 1 h [5]: 0.2
- fold induction at 0.5 h (P-gp (ABCB1)): 5.5
- inhibition at 1 µM [6]: 0%
- Papp A-B at 1 h, 5 µM (P-glycoprotein (MDR1) [7]): 0.38 ×10⁻⁶ cm/s
- Papp B-A at 1 h, 5 µM (P-glycoprotein (MDR1) [8]): 5.9 ×10⁻⁶ cm/s
- inhibition at 10 µM [9]: 11%
Compound: CC(C)(C)c1cc(-c2ccc(C(=O)N3CCCCC3)s2)cc(C(C)(C)C)[s+]1.F[P-](F)(F)(F)(F)F
- inhibition (MDCK-II [4]): < 7%

- Ratio [3]: 79
- IC50 [10]: 24 µM
- logD at 1 h [5]: 2.1
- fold induction at 0.5 h (P-gp (ABCB1)): 6
- inhibition at 1 µM [6]: 18%
- Papp A-B at 1 h, 5 µM (P-glycoprotein (MDR1) [7]): 0.17 ×10⁻⁶ cm/s
- Papp B-A at 1 h, 5 µM (P-glycoprotein (MDR1) [8]): 62 ×10⁻⁶ cm/s
- inhibition at 10 µM [9]: 78%
Compound: CN(C)c1ccc(-c2cc(-c3ccc(C(=O)N4CCCCC4)s3)cc(-c3ccc(N(C)C)cc3)[s+]2)cc1.F[P-](F)(F)(F)(F)F
- IC50 [11]: 5.9 µM

- Ratio [3]: 4
- IC50 [10]: 18 µM
- logD at 1 h [5]: 1.4
- fold induction at 0.5 h (P-gp (ABCB1)): 6.6
- inhibition at 1 µM [6]: 0%
- Papp A-B at 1 h, 5 µM (P-glycoprotein (MDR1) [7]): 0.56 ×10⁻⁶ cm/s
- Papp B-A at 1 h, 5 µM (P-glycoprotein (MDR1) [8]): 2.2 ×10⁻⁶ cm/s
- inhibition at 10 µM [9]: 59%
Compound: CN(C)c1ccc(-c2cc(-c3ccc(C(=O)N4CCCCC4)s3)cc(C(C)(C)C)[s+]2)cc1.F[P-](F)(F)(F)(F)F

- fold induction at 0.5 h (P-gp (ABCB1)): 5.9
- inhibition at 30 µM [1]: 31%
Compound: CCN(CC)C(=O)c1ccccc1-c1cc(C(C)(C)C)[se+]c(C(C)(C)C)c1

- fold induction at 0.5 h (P-gp (ABCB1)): 4.3
- inhibition at 30 µM [1]: 81%
Compound: CC(C)(C)c1cc(-c2ccc(C(=S)N3CCCCC3)s2)cc(C(C)(C)C)[se+]1

- inhibition at 1 µM [6]: 0%
Compound: Cc1cc(-c2ccccc2)[s+]c(-c2ccccc2)c1
